Assay outcomes (PubChem BioAssay)
The sample as a whole holds a higher share of hits than the screen did.
CHOP inhibitor – inhibitors of CHOP induction in ER stress response | CHO-K1 CHOP-promoter luciferase, tunicamycin-induced, 15-18 h | inhibition, % at 10 µM | 220,000 tested, 3.8% active | AID 2732;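 active = compounds that reduced the stress-induced luciferase reporter signal by more than about 70% of percent inhibition, limit read from the data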;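 also: 0% = tunicamycin plus vehicle and 100% = wells without tunicamycin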
p-CIP stab down – lowers stability of the mouse p/CIP coactivator protein. decrease of EGFP signal, % at 10 µM. 290,000 tested, 0.01% active. F442A p/CIP-EGFP cells, EGFP fluorescence, 16 h. AID 1984;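 active = EGFP signal decrease of at least 30% at 10 µM or well 3 SD below plate mean, unless failing retest; inactive = the rest, including hits failing retest or dose response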
Beta2AR agonist – activates human beta-2 adrenergic receptor causing internalization | P07550 | Am2.2-beta2AR cells, FAP receptor internalization, flow cytometry | response, % (test concentration not listed) | 340,000 tested, 0.43% active;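 active = response above a set limit, near 3 SD of response in nonfluorescent compounds, cut at about 42% in these data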
Dynein transport – blocks dynein driven cargo transport along microtubules. z-score, hits read low. 220,000 tested, 0.47% active. 3617.4 mouse cells, GR-EGFP nuclear translocation imaging; test concentration mostly 20 µM; stimulated with dexamethasone, 1 µM; stronger effect = lower value;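 active = plate z-score of nuclear minus cytoplasmic receptor signal below a set negative limit, without overly bright fluorescence or cell loss, cut at about -3.5 in these data, passing the limit was not always enough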;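 also: z-score of nuclear minus cytoplasmic ring GR-EGFP intensity difference per well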
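Also added – dexamethasone, 1.0 µM final · Buffer or medium – tet-free, stripped-serum medium · Schedule – induction 48 h, compound 1 h, agonist 30 min · Detection – formaldehyde fixation, Hoechst nuclear stain, 10x automated fluorescence imaging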
UPR CHOP act – activators of apoptotic arm of unfolded protein response (CHOP); AID 449763; CHO-CHOP luciferase reporter, UPR activation, luminescence; percent of tunicamycin response over DMSO baseline; 330,000 tested, 0.34% active; activation, % at 10 µM;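 active = at 10 µM dose, activation of 40% or more, normalized to positive control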;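 also: 100% = tunicamycin at 10 µg/mL and 0% = DMSO alone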
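Assay system: CHO cells with stable CHOP pathway luciferase reporter; Buffer or medium: F12 plus 10% serum; Times: 16-18 h cell attachment, then 6 h compound exposure, 37 °C; Signal: luciferase luminescence; Read-out basis: percent activation relative to tunicamycin control; Control set: tunicamycin high control, DMSO low control.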
UPR XBP1 act – adaptive UPR (XBP1) activation. CHO-XBP1 luciferase reporter, IRE1-XBP1 UPR activation, luminescence; percent of tunicamycin response, DMSO as zero. 330,000 tested, 0.33% active. activation, % at 20 µM;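 active = versus positive control, 20 µM dose yields 30% or more activation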;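 also: 100% = tunicamycin at 10 µg/mL and 0% = DMSO only wells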
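Material: CHO cell line with stable XBP1 luciferase reporter; schedule: 16-18 h cell attachment at 37 °C, then 6 h compound exposure; signal: glow luminescence from Steady-Glo reagent; medium: serum-containing F12 medium, 10% FBS; benchmarks: tunicamycin 10 µg/mL and vehicle-only wells; read-out: percent activation relative to tunicamycin reference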
Numbers without * were called inactive; . = not tested or not shown.

SMILES	CHOP inhibitor	p-CIP stab down	Beta2AR agonist	Dynein transport	UPR CHOP act	UPR XBP1 act
CCOc1cc(/C=C2/NC(=O)N(CC(=O)Nc3cccc(C)c3)C2=O)ccc1OC	90*	-19	3	0.42	-3	2
Cc1ccc(C(=O)c2coc3c2C(=O)C(=O)c2ccccc2-3)cc1	-21	2	14	-0.46	8	6
CCCN(CCC)c1nc(-c2ccccn2)nc2ccccc12	.	-9	-13	.	69*	7
Cc1[nH]n(-c2ccccc2)c(=O)c1/C=N/Nc1nncc(-c2ccccc2)n1	77*	-2	0	1.3	5	1
O=[N+]([O-])c1cccc(N/N=C/c2cc([N+](=O)[O-])ccc2O)c1	95*	0	12	0.0021	1	1
Cc1cc2cc(C(c3nnnn3Cc3ccco3)N3CCc4ccccc43)c(=O)[nH]c2cc1C (stereo unspecified)	86*	-8	-4	-0.4	0	-3
COc1cccc(N2CCN(c3ncnc4c3[nH]c3ccc(F)cc34)CC2C)c1 (stereo unspecified)	.	-14	41	-1.9	-12	-16
Cc1ccc(NC(=O)Cc2nnc(SCC(=O)c3ccc(Br)cc3)n2C)cc1	88*	-9	-4	2.6	0	-2
Cn1cc(Cl)c(C(=O)Nc2cccc(Cl)c2Cl)n1	75*	-8	-9	0.81	5	1
COC(=O)c1ccc2c(=O)n(-c3ccc(OC)cc3)c(=S)[nH]c2c1	10	1	-4	0.67	-1	-3
O=C1c2cc(Br)ccc2N(Cc2ccc(Br)cc2)S(=O)(=O)C1c1cc(Cl)c(Cl)cc1[N+](=O)[O-] (stereo unspecified)	.	.	11	.	1	1
C=C(C)COc1ccc(-c2nc(N)nc(C)c2-c2ccc(OC)cc2)c(O)c1	92*	-6	0	0.025	4	-2
CCc1ccc(Nc2ncc3c(n2)CC(C)CC3=O)cc1 (stereo unspecified)	73*	-4	0	-0.12	4	2
Cc1ccccc1/C=c1\s/c(=C\C(=O)C(C)(C)C)[nH]c1=O	82*	-13	3	-0.38	1	0
Cc1cc(CSc2nc(C)cc(=O)[nH]2)c2ncccc2c1	87*	-9	-3	-0.91	1	-2
O=C(NCC(O)CN1CCOCC1)c1ccc([N+](=O)[O-])cc1 (stereo unspecified)	18	6	8	-0.34	0	-4
Cn1c(NN)nc2c1c(=O)n(Cc1ccccc1)c(=O)n2C	.	-14	-2	.	2	-10
CCCCC(CC)C(=O)Nc1cc([N+](=O)[O-])ccc1F (stereo unspecified)	-8	-11	-2	-0.41	0	0
O=C1c2ccccc2S(=O)(=O)N1CCS(=O)(=O)c1ccc(F)cc1	.	-8	-1	.	-4	-4
COC(=O)c1ccc(COc2ccccc2/C=C/C(=O)c2ccc(OCC(=O)O)cc2)cc1	.	-19	47*	.	3	0
Cc1cc(NC(=O)COC(=O)c2ccccc2Cl)no1	.	.	8	.	3	-1
CC(C)Cc1nnc(NC(=O)c2cc3c(s2)CCC3)s1	85*	4	3	-0.27	5	0
O=C(c1ccc2c(=O)n(Cc3ccc4c(c3)OCO4)c(=S)[nH]c2c1)N1CCCCC1	92*	-28	10	1.6	4	-1
Cc1cc(C(=O)OCC(=O)c2ccc(Br)s2)c(C)o1	79*	-17	.	-0.35	6	4
CCOc1cc(/C=N/NC(=O)COc2ccc(C)cc2)ccc1OC(=O)c1cccs1	34	9	-5	0.29	0	0
Nc1nc(-c2ccccn2)nc(N)c1Cc1ccccc1F	-43	0	2	-1.4	9	17
COC(=O)c1ccc2nc(-c3ccc(S(C)(=O)=O)cc3)cn2c1	-31	-8	0	0.72	2	2
NC(=O)C1CCN(C(=S)NCCc2ccccc2)CC1	-4	-4	-2	-1.1	0	-1
CCC1CCCCN1c1cc(C)nc2cc(-c3cccc(C)c3)nn12 (stereo unspecified)	87*	-7	34	0.34	0	-2
